Data on 6 compounds can be found in ChEMBL document CHEMBL1134624, “Potent and selective ET-A antagonists. 1. Syntheses and structure-activity relationships of N-(6-(2-(aryloxy)ethoxy)-4-pyrimidinyl)sulfonamide derivatives” (J Med Chem, 2001).

Structures are written as SMILES.

Assay [1] concerns the target T1, Endothelin-1 receptor (Sus scrofa, UniProt Q29010).
T1 sequence (Q29010 whole entry): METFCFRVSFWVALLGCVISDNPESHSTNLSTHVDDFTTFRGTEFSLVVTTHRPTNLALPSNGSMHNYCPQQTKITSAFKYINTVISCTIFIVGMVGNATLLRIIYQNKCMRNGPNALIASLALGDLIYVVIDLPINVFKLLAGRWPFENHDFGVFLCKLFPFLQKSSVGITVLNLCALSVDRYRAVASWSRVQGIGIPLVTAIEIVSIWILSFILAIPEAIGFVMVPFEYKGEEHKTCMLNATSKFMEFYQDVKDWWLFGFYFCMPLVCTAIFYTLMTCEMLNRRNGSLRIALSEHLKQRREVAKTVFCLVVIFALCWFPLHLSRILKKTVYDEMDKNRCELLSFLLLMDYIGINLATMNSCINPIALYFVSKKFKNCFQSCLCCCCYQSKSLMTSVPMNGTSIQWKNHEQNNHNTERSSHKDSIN
Description: In vitro inhibition of [125I]ET1 binding to Endothelin A receptor in porcine aortic membrane from endothelial cells. The class given is cell membranes. The note with it: in the assay text read “with endothelium removed” for “from endothelial cells”. The gist of the method:
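Endothelium-free porcine aorta homogenized in 10 mM MOPS (pH 7.4) with 20% sucrose. Membranes spun 1000g 15 min, then supernatant 90000g 45 min, and resuspended in 5 mM HEPES-Tris. Incubated with 20 pM final 125I-ET-1 and graded compound concentrations in 50 mM Tris-HCl pH 7.4, 0.1% BSA, protease inhibitors, EDTA, 2 h at 25 °C. Filtered, washed, gamma-counted.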

Assay [2] deals with T2, Endothelin receptor type B (Homo sapiens, UniProt P24530).
T2 sequence (P24530 whole entry): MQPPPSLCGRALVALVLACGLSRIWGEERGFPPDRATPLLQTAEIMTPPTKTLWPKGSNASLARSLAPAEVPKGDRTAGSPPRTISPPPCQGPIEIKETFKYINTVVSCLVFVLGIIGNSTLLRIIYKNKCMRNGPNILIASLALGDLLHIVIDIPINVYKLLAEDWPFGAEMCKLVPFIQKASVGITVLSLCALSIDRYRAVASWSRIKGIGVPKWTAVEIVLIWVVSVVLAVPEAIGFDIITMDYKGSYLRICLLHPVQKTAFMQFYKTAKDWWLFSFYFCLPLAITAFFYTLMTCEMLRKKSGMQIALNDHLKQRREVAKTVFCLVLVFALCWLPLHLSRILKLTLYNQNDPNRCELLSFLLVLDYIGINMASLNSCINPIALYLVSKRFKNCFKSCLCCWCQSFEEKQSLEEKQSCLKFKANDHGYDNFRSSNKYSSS
Description: Ability to inhibit specific binding of [125I]- -ET-1 to human GH cells which express endothelin B receptor. Format: cell-based.

The target of assay [3] is T3, Endothelin-1 receptor (Rattus norvegicus, UniProt P26684).
T3 sequence (P26684 whole entry): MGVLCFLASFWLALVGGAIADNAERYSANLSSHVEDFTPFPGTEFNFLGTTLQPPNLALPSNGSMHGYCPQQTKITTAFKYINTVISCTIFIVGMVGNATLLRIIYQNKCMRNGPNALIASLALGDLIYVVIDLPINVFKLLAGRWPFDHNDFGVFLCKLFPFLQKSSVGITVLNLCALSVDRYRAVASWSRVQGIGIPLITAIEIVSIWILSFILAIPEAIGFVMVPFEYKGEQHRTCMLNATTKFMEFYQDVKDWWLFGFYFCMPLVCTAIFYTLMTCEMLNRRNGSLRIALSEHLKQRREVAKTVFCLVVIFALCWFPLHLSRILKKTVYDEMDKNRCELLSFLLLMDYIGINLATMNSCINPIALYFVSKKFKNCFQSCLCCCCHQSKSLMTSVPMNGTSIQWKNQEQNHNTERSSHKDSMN
Description: In vitro for specific binding of [125I]ET1 to A10 cell expressed in endothelin A receptor. The class given is cell-based.

Assay [4] concerns the target T2, Endothelin receptor type B. Put plainly: In vitro for specific binding of [125I]ET1 to GHcell expressed in Endothelin B receptor.

A word on the IC50: it is the concentration needed to halve the response being measured. Read a low IC50 as higher potency.

As to `COc1cccc(Oc2c(NS(=O)(=O)c3ccc(C(C)(C)C)cc3)ncnc2OCCO)c1`, the values for the IC50 (on Endothelin-1 receptor [1]; in assay [2]; at Endothelin-1 receptor [3]) were 160 nM, 1100 nM and 230 nM, respectively. Consider `Cc1ccc(-c2c(NS(=O)(=O)c3ccc(C(C)(C)C)cc3)ncnc2OCCOc2ncc(-c3ccco3)cn2)cc1`, for which the IC50 in assay [4] is 7 nM.

As for `CSc1cnc(OCCOc2ncnc(NS(=O)(=O)c3ccc(C(C)(C)C)cc3)c2-c2ccc(C)cc2)nc1`, the IC50 in assay [4] is 220 nM. Compared with the last compound, the IC50 is about 31-fold higher.

In assay [4], `Cc1ccc(-c2c(NS(=O)(=O)c3ccc(C(C)(C)C)cc3)ncnc2OCCOc2ncc(-c3cccs3)cn2)cc1` returned an IC50 of 3.8 nM. `Cc1ccc(-c2c(NS(=O)(=O)c3ccc(C(C)(C)C)cc3)ncnc2OCCOc2ncc(Br)cn2)cc1`: in assay [4], the IC50 stood at 38 nM.

As to `COc1ccccc1Oc1c(NS(=O)(=O)c2ccc(C(C)(C)C)cc2)nc(-c2ncccn2)nc1OCCO` [BOSENTAN SODIUM], the half-inhibitory concentration (IC50) on Endothelin-1 receptor [1] came out at 7.5 nM; at Endothelin-1 receptor [3] it was 1.4 nM.
